The record followed here is PMC9033243 (RSC Advances, 2021).

What is called MIC is the lowest concentration found to suppress growth. As a reminder, the inhibition is how much of the control response was suppressed.

One experiment has as its system E. coli (25922). Nature of the experiment: Antimicrobial susceptibility test. In kind it is cell-based. The note with it: Escherichia coli, 18 h, read-out: MIC E. coli (25922). Put shortly: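 Exponential-phase cells diluted to about 5 × 10^5 cfu mL−1, in CA-MHB for S. aureus ATCC 29213 and MHB for E. coli ATCC 25922. Test compound serially diluted in DMSO from a DMSO stock; final DMSO 1% (v/v), with 1% DMSO controls. After 37 °C for 18 h, OD600 is read and % inhibition taken against controls. MIC is the lowest concentration giving ≥90% inhibition. Three independent assays.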

Another experiment deals with T1, E. coli PBP 1b (Escherichia coli, UniProt P02919).
T1 sequence (P02919 1-844): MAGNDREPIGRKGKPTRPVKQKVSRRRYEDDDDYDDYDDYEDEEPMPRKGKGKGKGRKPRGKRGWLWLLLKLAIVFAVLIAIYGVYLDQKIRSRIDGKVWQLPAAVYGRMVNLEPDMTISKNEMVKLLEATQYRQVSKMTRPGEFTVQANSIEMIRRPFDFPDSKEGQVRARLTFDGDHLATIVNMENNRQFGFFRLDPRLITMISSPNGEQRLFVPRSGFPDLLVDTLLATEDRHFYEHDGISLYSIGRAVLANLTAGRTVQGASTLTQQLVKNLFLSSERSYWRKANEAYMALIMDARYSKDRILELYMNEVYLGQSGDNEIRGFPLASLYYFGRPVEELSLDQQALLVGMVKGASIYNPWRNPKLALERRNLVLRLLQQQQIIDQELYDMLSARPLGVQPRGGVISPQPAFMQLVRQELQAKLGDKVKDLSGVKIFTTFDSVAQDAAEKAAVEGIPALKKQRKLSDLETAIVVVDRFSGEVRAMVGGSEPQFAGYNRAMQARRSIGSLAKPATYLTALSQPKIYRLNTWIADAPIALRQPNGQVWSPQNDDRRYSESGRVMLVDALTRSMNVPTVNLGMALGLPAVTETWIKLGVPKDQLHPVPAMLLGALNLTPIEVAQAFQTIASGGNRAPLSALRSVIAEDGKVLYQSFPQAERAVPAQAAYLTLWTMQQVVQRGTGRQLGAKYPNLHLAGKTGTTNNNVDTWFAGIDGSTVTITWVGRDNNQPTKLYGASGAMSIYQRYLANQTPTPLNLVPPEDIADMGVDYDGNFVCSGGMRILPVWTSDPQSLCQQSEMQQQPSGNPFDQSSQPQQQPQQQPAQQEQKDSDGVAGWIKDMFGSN
Description: Lipid II-based in vitro transglycosylation assay. To be noted: read-out: Inhibition of PBP 1b activity at 50 μM. In kind it is biochemical. In short, it runs like this:
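E. coli PBP 1b (13.2 nM) is preincubated with test compound for 5 min at 30 °C. Buffer: 50 mM HEPES pH 7.5, 200 mM NaCl, 10 mM CaCl2, 0.08% decyl PEG, 10% DMSO, 15% methanol, 2 U μL−1 muramidase. Dansyl-lipid II (5 μM) is added for 5 min at 30 °C. Moenomycin A (1 μM, 10 min) quenches […]. Read by anion-exchange HPLC, in duplicate. IC50 from Hill fit; Ki via IC50 = Ki(1 + [s]/Km), Km = 1.8 μM.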

As to `C=C(C/C=C(\C)CCC=C(C)C)CCC(C)(C)/C=C/CC/C(C)=C\CO[C@H](COP(=O)(O)O[C@H]1O[C@H](C(N)=O)[C@@](C)(O)[C@H](OC(N)=O)[C@H]1O[C@@H]1O[C@H](CO[C@@H]2O[C@H](CO)[C@@H](O)[C@H](O)[C@H]2O)[C@@H](O[C@@H]2O[C@H](C)[C@@H](O[C@@H]3O[C@H](C(=O)NC4=C(O)CCC4=O)[C@H](O)[C@H](O)[C@H]3O)[C@H](O)[C@H]2NC(C)=O)[C@H](O)[C@H]1NC(C)=O)C(=O)O` [Moenomycin A], the MIC in the experiment with E. coli (25922) is greater than 96 µg/mL. Besides, at E. coli PBP 1b, the inhibition at 50 µM was found to be 100%.
